For series [1], the target named is T1, Poly [ADP-ribose] polymerase 1 (Homo sapiens, UniProt P09874). The experiment in a line: Inhibition of GST-tagged recombinant human PARP-1 expressed in Escherichia coli after 30 mins by fluorescence-based assay.
The nature of series [2]: Half life in human hepatocytes. It counts as ADME, cell-based, Hepatocyte.
Series [3] can be described thus: Metabolic stability in human plasma assessed as compound recovery after 2 hrs. It counts as ADME, cell-free. The settings on record: read-out: Drug recovery.
Series [4] in a line: Ratio of drug level in blood to plasma (unknown origin) after 60 mins. Type of series: ADME. Conditions: blood and plasma; call rule not given here.
Series [5] is described as follows: Activity at P-gp (unknown origin). It counts as ADME. The settings on record: human.
Series [6] is described as follows: Efflux ratio of permeability in human Caco2 cells. Type of series: ADME, cell-based. Conditions: Caco-2. In a few lines: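 Bidirectional Caco-2 cell monolayer permeability assay; the efflux ratio was derived from the two transport directions.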
The target in series [7] is T1, Poly [ADP-ribose] polymerase 1. Put plainly: Inhibition of PARP-1-mediated PARylation in H2O2-induced human HeLa cells preincubated for 3 hrs followed by H2O2 addition measured after 5 mins by Draq5 staining-based fluorescence assay. It counts as cell-based. In a few lines: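 HeLa cell PARylation assay; EC50 values are the mean of two experiments.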
Series [8] is described as follows: Growth inhibition of human MDA-MB-436 cells after 7 days by SRB assay. The settings on record: MDA-MB-436, 7 days.
The subject of a further series is MX1. The experiment in a line: Antitumor activity against human MX1 cells xenografted in SCID beige mouse assessed as tumor volume inhibition at 200 mg/kg, ip administered qd for 5 days per week up to 3 weeks relative to control. Type of series: functional. The arrangement: scale not given: the % may be the effect or the level left. The settings on record: route intraperitoneal. The procedure, abridged: (§1)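 MX1 breast carcinoma cells were xenografted into athymic SCID beige mice, with dosing starting 7 days after tumor injection. Compound was given intraperitoneally at 200 mg/10 mL/kg, schedule qdx5/wx3w, versus a vehicle group; 8 mice per group. Tumor volume and body weight loss were read at day +38. Tumor volume was compared with the vehicle group by Mann-Whitney test.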

For series [9], the system named is Mus musculus. Put plainly: Toxicity in SCID beige mouse xenografted with human MX1 cells assessed as body weight loss at 200 mg/kg, ip administered qd for 5 days per week up to 3 weeks relative to control. Type of series: organism-based. Set-up: dose 200 mg/kg, route intraperitoneal. The settings on record: in vivo. The procedure, abridged: as §1
For series [10], the system named is Mus musculus. Put plainly: Toxicity in SCID beige mouse xenografted with human MX1 cells assessed as lethality at 200 mg/kg, ip administered qd for 5 days per week up to 3 weeks. It counts as organism-based. The arrangement: dose 200 mg/kg, route intraperitoneal. The settings on record: in vivo. The procedure, abridged:
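Athymic SCID beige mice carrying MX1 breast carcinoma xenografts (BRCA1 deletion, BRCA2 mutation), 8 per group. Treatment began 7 days after tumour cell injection: ip at 200 mg/kg in 10 mL/kg, once daily 5 days/week for 3 weeks, with a vehicle-treated control group. Lethality was scored as deaths per group. Body-weight loss % was recorded alongside, and tumour volume was measured at day +38.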

T1 sequence (P09874 whole entry): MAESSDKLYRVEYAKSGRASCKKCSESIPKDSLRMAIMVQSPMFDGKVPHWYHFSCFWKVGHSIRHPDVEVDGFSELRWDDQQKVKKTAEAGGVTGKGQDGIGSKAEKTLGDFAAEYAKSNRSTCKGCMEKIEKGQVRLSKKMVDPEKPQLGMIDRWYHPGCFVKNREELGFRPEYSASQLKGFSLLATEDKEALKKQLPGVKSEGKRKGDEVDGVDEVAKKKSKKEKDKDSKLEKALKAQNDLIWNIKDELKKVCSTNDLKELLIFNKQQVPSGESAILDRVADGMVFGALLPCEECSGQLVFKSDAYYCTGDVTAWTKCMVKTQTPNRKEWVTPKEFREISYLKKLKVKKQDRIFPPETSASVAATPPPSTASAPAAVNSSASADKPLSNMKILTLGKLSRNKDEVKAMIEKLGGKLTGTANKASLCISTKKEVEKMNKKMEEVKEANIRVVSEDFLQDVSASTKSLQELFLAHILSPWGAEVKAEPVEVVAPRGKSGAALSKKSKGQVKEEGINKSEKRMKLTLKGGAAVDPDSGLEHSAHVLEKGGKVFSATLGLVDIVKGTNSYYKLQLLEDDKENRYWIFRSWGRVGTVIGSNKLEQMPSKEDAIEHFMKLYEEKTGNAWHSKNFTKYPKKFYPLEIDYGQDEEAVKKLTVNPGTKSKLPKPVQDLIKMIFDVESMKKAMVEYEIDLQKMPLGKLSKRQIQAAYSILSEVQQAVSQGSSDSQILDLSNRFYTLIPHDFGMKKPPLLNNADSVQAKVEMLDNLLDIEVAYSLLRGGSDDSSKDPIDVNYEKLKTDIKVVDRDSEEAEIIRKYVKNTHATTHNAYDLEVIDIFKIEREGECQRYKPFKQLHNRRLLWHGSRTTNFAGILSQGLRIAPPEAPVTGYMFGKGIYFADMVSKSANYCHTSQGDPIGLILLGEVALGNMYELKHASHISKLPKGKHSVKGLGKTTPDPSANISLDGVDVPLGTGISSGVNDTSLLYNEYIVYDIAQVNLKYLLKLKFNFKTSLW

Consider `NS(=O)(=O)Nc1ccc(NC(=O)CCn2c(=O)[nH]c(=O)c3ccccc32)cc1`, for which the IC50 in [1] came out at 0.41 µM. `O=C(CCc1nc2ccccc2c(=O)[nH]1)N1CCN(C(=O)c2ccc(F)cc2)CC1` gave a half-life in [2] of 10.3 h. For the same compound, the remaining at 2 h in [3] was 57%. Besides, the blood plasma ratio at 1 h in series [4] came to 0.4. In [5], the Activity entry is recorded as “Not Active”. The efflux ratio in [6] is 6. This compound had an EC50 in series [7] of 0.467 µM. The values for the IC50 in series [1] and in series [8] were 0.0561 µM and 19.5 µM, respectively.

On to `CC(NC(=O)COc1ccccc1C(N)=O)c1ccccc1` (stereo not drawn), for which the IC50 in [1] was determined as 0.82 µM.

`Cc1ccc(NS(=O)(=O)c2ccc(NC(=O)Cn3c(=O)[nH]c(=O)c4ccccc43)cc2C)c(C)c1`: in [1], the concentration for half-maximal inhibition (IC50) amounted to 1.28 µM.

Turning to `O=C1NC(=O)c2ccccc2/C1=C\c1ccc(F)cc1`, the IC50 in series [1] was 2.54 µM. Same read-out and setting: the value for `O=C(c1n[nH]c(=O)c2ccccc12)N1CCN(/C=C/c2ccccc2)CC1` was 0.26 µM.

Regarding `CC(NC(=O)Cc1n[nH]c(=O)c2ccccc12)c1ccc2c(c1)CCCC2` (stereo not drawn), in series [1], the IC50 turned out to be 1.86 µM. Still for that read-out and setting: next, `NC(=O)c1ccccc1OCC(=O)N1CC(=O)Nc2cc(C(F)(F)F)ccc21`: 1.06 µM.

On to `O=C(Cc1n[nH]c(=O)c2ccccc12)NCc1ccc(N2CCOCC2)nc1`, for which, in [1], the IC50 turned out to be 0.0498 µM.

`CC(C)NS(=O)(=O)c1ccc(NC(=O)Cc2n[nH]c(=O)c3ccccc23)cc1`: in series [1], the concentration for half-maximal inhibition (IC50) is 0.69 µM. Still for that read-out and setting: the value for `NC(=O)c1ccc(COc2ccccc2C(N)=O)cc1` was 0.82 µM. For `Cn1nnc2c(C(N)=O)ncn2c1=O` [TEMOZOLOMIDE], in series [8], inhibition was half-maximal at 120 µM (IC50). Regarding `CC(=O)Nc1ccc(NC(=O)CCn2c(=O)[nH]c(=O)c3ccccc32)cc1`, the IC50 in [1] was determined as 0.76 µM. On the same count and under the same terms, the value for `Cc1ccc(NC(=O)CCn2c(=O)[nH]c(=O)c3ccccc32)c(O)c1` was 0.35 µM; that for `O=C(CCc1nc2ccccc2c(=O)[nH]1)N1CCN(C(=O)C2CCCNC2)CC1` (stereo not drawn) was 0.0319 µM; that for `O=C(Cc1n[nH]c(=O)c2ccccc12)NCCc1ccc2c(c1)OCCO2` was 0.28 µM. `O=C1NC(=O)c2ccccc2/C1=C\Nc1ccccc1N1CCCCC1`: in series [1], the IC50 was 1.21 µM.

With `O=C1CN(C(=O)CSc2nc3ccccc3c(=O)[nH]2)c2ccccc2N1`, the IC50 in series [1] worked out at 0.54 µM. On the same count and under the same terms, the value for `C=CCOC(=O)N1CCCC(C(=O)N2CCN(C(=O)CCc3nc4ccccc4c(=O)[nH]3)CC2)C1` (stereo not drawn) was 0.3 µM. `O=C(CCc1nc2ccccc2c(=O)[nH]1)N1CCN(C(=O)c2cccs2)CC1`: the Activity with MX1 was 47%; in [5], “Not Active”; with Mus musculus [9] it was 10%; in the series on Mus musculus [10] it was “Non-toxic”. In series [2], the half-life turned out to be 9.73 h. Besides, the remaining at 2 h in series [3] is 50%. The blood plasma ratio at 1 h in series [4] is 0.4. Further, the efflux ratio in series [6] amounted to 5.8. In addition, in series [7], the EC50 worked out at 0.256 µM. Also, the IC50 in series [1] amounted to 0.0098 µM; in series [8], 17.3 µM. With `CCN(CC(=O)Cc1c(F)cccc1F)C(=O)Cc1n[nH]c(=O)c2ccccc12`, the IC50 in [1] came out at 0.6 µM. On the same count and under the same terms, the value for `NC(=O)c1ccc(NC(=O)CCn2c(=O)[nH]c(=O)c3ccccc32)cc1` was 0.13 µM. For `O=C(Cc1n[nH]c(=O)c2ccccc12)NCc1ccc(S(=O)(=O)N2CCOCC2)cc1`, in [1], the IC50 was found to be 0.6 µM. Still for that read-out and setting: next, `NC(=O)C1CCN(C(=O)CCc2nc(O)c3ccccc3n2)CC1`: 0.27 µM; `O=C(CCc1nc2ccccc2c(=O)[nH]1)N1CCN(C(=O)C2CCCC2)CC1`: 0.11 µM; `O=C(Cc1n[nH]c(=O)c2ccccc12)NCC(c1ccccc1Cl)N1CCCC1` (stereo not drawn): 1.96 µM. The same measure, in the same setting: next, `CC(=O)c1ccc(NC(=O)CCn2c(=O)[nH]c(=O)c3ccccc32)cc1`: 0.0876 µM. On the same count and under the same terms, next, `Cc1oc(C(N)=O)cc1COc1ccccc1C(N)=O`: 1.66 µM; `Cc1c(C(=O)N2CCN(C(=O)CCc3nc4ccccc4c(=O)[nH]3)CC2)oc2ccccc12`: 0.13 µM. As for `O=C1CN(C(=O)CCc2nc3ccccc3c(=O)[nH]2)CCN1`, the IC50 in series [1] came to 0.19 µM.

With `Cc1ccc2c(c1)CCCN2C(=O)CCc1nc2ccccc2c(=O)[nH]1`, in [1], the IC50 worked out at 1.03 µM.

Consider `O=C(CCn1c(=O)[nH]c(=O)c2ccccc21)Nc1ccccc1F`, for which, in series [1], the IC50 is 1.52 µM.

`O=C(CCc1nc2ccccc2c(=O)[nH]1)N1CCN(C(=O)c2ccc[nH]2)CC1`: in series [7], the EC50 amounted to 0.865 µM. Further, the IC50 in series [1] came to 0.0295 µM; in [8], 18.1 µM. With `CC(=O)c1ccc(N2CCN(C(=O)COc3ccccc3C(N)=O)CC2)c(F)c1`, the IC50 in [1] turned out to be 0.28 µM. Consider `NC(=O)c1ccc(NC(=O)CCCc2nc3ccccc3c(=O)[nH]2)cc1`, for which, in [1], the IC50 is 4.7 µM. Consider `O=C(CN1CCN(C(=O)Cc2n[nH]c(=O)c3ccccc23)CC1)Nc1cccc(F)c1`, for which the IC50 in series [1] worked out at 1.1 µM. On the same count and under the same terms, the value for `C=CCN1CCCC(C(=O)N2CCN(C(=O)CCc3nc4ccccc4c(=O)[nH]3)CC2)C1` (stereo not drawn) was 0.22 µM; that for `O=C(CCc1nc2ccccc2c(=O)[nH]1)N1CCN(C(=O)c2ccco2)CC1` was 0.0285 µM. Still for that read-out and setting: the value for `CN(C)CC(C)(C)CN/C=C1/C(=O)NC(=O)c2ccccc21` was 0.0874 µM; that for `NC(=O)c1ccccc1OCC(=O)N1CCc2ccccc2C1` was 0.0429 µM.

Regarding `O=C(CCc1nc2ccccc2c(=O)[nH]1)N1CCN(C(=O)C2CCCO2)CC1` (stereo not drawn), the IC50 in series [1] came out at 0.13 µM. In turn, `O=C(CCc1nc2ccccc2c(=O)[nH]1)N1CCN(C(=O)C2CC2)CC1` gave an EC50 in series [7] of 0.707 µM. Further, the IC50 in series [1] is 0.0671 µM; in series [8] it was 51.1 µM.

The record behind these values is ChEMBL document CHEMBL3102760, “Novel PARP-1 inhibitors based on a 2-propanoyl-3H-quinazolin-4-one scaffold” (Bioorg Med Chem Lett, 2014).
